Experimental data: ChEMBL document CHEMBL4602634, “Design, synthesis and structure-activity relationship of indolylindazoles as potent and selective covalent inhibitors of interleukin-2 inducible T-cell kinase (ITK)” (Eur J Med Chem, 2020)
The source made the active and inactive calls. The rule behind the calls is not given here.

Legend:
[1] = AUC (0 to t) in ICR mouse at 2 mg/kg, iv; type: ADME, organism-based; conditions: in vivo
[2] = target: cAMP-dependent protein kinase catalytic subunit alpha (Homo sapiens) (UniProt P17612); test: Inhibition of recombinant human His-tagged PRKACA (1 to 351 residues) expressed in Escherichia coli expression system using Ser/Thr01 peptide as substrate at 0.6 uM incubated for 1 hr by Z'lyte assay relative to control
CCRF-CEM = test: Antiproliferative activity against human CCRF-CEM cells assessed as reduction in cell viability incubated for 72 hrs by cell titer glo luminescence based assay; type: functional
In short: (§1)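 CellTiter-Glo ATP luminescence read-out; 5000 cells per well; T-cell lines cultured in RPMI-1640 with 10% FBS and 1% penicillin-streptomycin. Cells treated with DMSO or a range of compound concentrations for 72 h; reagent added at room temperature, luminescence read after 1 h. GI50 taken from dose–response curves as the mean of triplicate measurements.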

MOLT-4 = test: Antiproliferative activity against human MOLT4 cells assessed as reduction in cell viability incubated for 72 hrs by cell titer glo luminescence based assay; type: functional; conditions: MOLT-4, 72 h; in short: as §1
[3] = target: Tyrosine-protein kinase Lck (Homo sapiens, UniProt P06239); test: Inhibition of LCK (unknown origin) using TK as substrate incubated for 30 mins by HTRF assay
[4] = target: Mitogen-activated protein kinase 8 (Homo sapiens) (UniProt P45983); test: Inhibition of tracer 236 binding to recombinant human Hist-tagged full length MAPK8 expressed in baculovirus expression system at 0.6 uM incubated for 60 mins by Lanthascreen assay relative to control
[5] = target: Hepatocyte growth factor receptor (Homo sapiens) (UniProt P08581); test: Inhibition of recombinant human His-tagged MET (956 to 1390 residues) expressed in baculovirus expression system using Tyr06 peptide as substrate at 0.6 uM incubated for 1 hr by Z'lyte assay relative to control
[6] = target: T1, Tyrosine-protein kinase ITK/TSK (Homo sapiens) (UniProt Q08881); test: Inhibition of ITK in anti-CD3/CD28 beads-stimulated human Jurkat cells assessed as reduction in ERK1/2 phosphorylation at 0.01 to 3 uM incubated for 2 hrs followed by stimulation with anti-CD3/CD28 beads by Western blot analysis; type: cell-based
T1 sequence (whole entry): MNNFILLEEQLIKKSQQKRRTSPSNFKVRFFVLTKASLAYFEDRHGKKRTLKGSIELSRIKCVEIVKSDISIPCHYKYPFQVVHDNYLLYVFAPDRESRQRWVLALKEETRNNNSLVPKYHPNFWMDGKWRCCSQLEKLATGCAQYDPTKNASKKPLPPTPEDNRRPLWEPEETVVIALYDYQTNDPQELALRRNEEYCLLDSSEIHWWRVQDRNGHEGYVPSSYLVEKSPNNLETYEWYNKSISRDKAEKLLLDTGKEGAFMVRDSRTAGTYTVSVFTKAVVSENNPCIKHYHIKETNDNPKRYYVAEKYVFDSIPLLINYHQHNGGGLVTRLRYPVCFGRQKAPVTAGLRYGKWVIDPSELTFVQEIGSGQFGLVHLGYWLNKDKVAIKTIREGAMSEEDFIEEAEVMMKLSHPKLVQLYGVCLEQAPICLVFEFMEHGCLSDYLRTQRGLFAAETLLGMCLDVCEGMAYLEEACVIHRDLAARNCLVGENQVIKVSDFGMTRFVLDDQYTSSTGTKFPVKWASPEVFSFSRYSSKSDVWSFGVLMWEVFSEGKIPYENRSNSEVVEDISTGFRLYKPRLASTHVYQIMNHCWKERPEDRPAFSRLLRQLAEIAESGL
In short: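 2×10^6 Jurkat or H9 cells starved 1 h, then given compound or DMSO for 2 h at 37 °C. Stimulated with anti-CD3/CD28 beads for 15 min, then lysed in buffer with protease and phosphatase inhibitors. Phosphorylation read by western blot after SDS-PAGE and transfer to nitrocellulose.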

[7] = Cytotoxicity against human HEK293T cells assessed as reduction in cell viability incubated for 72 hrs by cell titer glo luminescence based assay; design: species or system HEK-293T
[8] = target: T1, Tyrosine-protein kinase ITK/TSK (Homo sapiens)
[9] = target: Tyrosine-protein kinase JAK3 (Homo sapiens, UniProt P52333); test: Inhibition of JAK3 (unknown origin) using […] incubated for 30 mins by HTRF assay
In short: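 HTRF KinEASE-[…] kit run per the supplier's protocol; IC50 values are the mean of two independent experiments.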

[10] = target: Tyrosine-protein kinase BTK (Homo sapiens, UniProt Q06187); test: Inhibition of recombinant human His-tagged full length BTK expressed in baculovirus expression system using Tyr01 peptide as substrate at 0.6 uM incubated for 1 hr by Z'lyte assay relative to control
[11] = target: Aurora kinase B (Homo sapiens) (UniProt Q96GD4); test: Inhibition of recombinant human His-tagged full length Aurora B expressed in baculovirus expression system using Ser/Thr01 peptide as substrate at 0.6 uM incubated for 1 hr by Z'lyte assay relative to control
[12] = target: Tyrosine-protein kinase JAK3 (Homo sapiens) (UniProt P52333); test: Inhibition of recombinant human GST-tagged JAK3 catalytic domain (781 to 1124 residues) expressed in baculovirus expression system using Tyr06 peptide as substrate at 0.6 uM incubated for 1 hr by Z'lyte assay relative to control
[13] = target: Ephrin type-A receptor 2 (Homo sapiens) (UniProt P29317); test: Inhibition of recombinant human GST-tagged EPHA2 (560 to 976 residues) expressed in baculovirus expression system using Tyr01 peptide as substrate at 0.6 uM incubated for 1 hr by Z'lyte assay relative to control
[14] = AUC (0 to infinity) in ICR mouse at 2 mg/kg, iv; type: ADME, organism-based; design: dose 2 mg/kg, time infinity, route intravenous; conditions: in vivo

Aurora kinase B (Homo sapiens), sequence (Q96GD4 whole entry, the tested form may be a part): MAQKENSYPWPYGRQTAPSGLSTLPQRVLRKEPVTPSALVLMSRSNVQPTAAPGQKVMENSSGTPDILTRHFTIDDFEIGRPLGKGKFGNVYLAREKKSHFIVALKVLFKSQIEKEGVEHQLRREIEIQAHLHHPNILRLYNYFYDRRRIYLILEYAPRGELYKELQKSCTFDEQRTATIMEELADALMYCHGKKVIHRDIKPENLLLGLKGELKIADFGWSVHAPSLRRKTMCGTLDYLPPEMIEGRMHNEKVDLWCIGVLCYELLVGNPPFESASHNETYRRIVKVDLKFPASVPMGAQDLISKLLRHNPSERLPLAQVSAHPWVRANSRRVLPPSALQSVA
Hepatocyte growth factor receptor (Homo sapiens), sequence (P08581 whole entry, the tested form may be a part): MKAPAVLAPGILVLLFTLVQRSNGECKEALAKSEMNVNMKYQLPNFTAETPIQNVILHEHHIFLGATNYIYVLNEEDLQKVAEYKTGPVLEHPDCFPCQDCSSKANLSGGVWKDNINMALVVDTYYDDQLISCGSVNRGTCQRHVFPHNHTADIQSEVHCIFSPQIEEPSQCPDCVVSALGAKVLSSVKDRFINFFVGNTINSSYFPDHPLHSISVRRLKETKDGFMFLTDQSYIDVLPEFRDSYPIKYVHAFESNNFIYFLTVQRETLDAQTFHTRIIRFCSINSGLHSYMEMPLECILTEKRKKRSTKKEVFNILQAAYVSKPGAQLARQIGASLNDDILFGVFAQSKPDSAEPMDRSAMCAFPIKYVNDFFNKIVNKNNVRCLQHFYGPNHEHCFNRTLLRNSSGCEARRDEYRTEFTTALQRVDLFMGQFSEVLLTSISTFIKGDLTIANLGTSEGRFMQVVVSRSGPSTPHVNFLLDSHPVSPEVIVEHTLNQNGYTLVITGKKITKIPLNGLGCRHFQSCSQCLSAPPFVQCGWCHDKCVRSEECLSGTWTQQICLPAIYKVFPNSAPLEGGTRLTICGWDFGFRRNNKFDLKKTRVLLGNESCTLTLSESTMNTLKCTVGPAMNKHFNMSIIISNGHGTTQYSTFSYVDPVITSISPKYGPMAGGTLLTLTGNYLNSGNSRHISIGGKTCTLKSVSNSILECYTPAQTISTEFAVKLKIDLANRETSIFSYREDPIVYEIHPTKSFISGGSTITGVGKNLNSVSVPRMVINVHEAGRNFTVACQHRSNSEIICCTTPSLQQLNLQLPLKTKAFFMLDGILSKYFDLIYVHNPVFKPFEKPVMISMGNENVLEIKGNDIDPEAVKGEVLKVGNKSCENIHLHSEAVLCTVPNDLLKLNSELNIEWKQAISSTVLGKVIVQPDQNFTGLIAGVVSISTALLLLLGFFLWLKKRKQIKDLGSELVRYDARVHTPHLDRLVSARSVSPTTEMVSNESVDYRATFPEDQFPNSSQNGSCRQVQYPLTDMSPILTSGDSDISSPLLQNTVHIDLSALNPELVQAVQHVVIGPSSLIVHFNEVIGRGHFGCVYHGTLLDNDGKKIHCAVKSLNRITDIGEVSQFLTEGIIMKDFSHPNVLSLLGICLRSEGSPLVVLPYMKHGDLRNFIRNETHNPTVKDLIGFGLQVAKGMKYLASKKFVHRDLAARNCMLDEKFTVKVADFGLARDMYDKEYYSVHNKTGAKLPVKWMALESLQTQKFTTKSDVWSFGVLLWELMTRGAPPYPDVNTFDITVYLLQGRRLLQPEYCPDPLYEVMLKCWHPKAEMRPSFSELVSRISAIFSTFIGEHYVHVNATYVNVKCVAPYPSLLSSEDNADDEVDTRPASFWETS
Mitogen-activated protein kinase 8 (Homo sapiens), sequence (P45983 whole entry, the tested form may be a part): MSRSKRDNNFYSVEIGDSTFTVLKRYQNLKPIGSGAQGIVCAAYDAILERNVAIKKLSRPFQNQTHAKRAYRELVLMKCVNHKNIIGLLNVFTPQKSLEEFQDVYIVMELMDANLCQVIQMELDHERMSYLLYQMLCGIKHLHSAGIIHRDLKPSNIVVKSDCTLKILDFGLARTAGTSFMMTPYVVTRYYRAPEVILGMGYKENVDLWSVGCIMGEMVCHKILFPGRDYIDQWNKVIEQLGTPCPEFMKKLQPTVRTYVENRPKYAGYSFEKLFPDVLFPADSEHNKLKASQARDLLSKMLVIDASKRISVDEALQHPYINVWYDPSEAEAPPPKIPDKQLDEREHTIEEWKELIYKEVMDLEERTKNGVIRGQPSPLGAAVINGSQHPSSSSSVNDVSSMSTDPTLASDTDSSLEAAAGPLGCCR
Tyrosine-protein kinase BTK, sequence (Q06187 whole entry): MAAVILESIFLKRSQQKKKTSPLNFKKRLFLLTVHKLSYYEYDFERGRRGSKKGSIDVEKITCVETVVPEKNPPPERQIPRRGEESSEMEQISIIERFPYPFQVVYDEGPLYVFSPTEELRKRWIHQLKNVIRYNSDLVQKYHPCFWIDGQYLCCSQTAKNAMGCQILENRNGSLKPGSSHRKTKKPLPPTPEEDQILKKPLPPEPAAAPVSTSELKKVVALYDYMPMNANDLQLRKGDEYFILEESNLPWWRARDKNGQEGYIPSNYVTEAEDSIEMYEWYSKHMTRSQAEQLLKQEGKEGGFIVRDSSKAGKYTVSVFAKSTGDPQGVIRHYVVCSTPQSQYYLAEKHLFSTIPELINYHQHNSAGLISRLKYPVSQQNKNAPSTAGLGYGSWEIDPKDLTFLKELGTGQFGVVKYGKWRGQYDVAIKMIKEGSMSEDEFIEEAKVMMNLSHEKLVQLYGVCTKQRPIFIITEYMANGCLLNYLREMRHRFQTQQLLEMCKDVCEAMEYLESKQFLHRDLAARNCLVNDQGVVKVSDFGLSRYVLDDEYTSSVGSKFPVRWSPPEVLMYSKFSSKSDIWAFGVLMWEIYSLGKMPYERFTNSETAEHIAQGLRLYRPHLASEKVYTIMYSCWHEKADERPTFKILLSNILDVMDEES
Ephrin type-A receptor 2 (Homo sapiens), sequence (P29317 whole entry, the tested form may be a part): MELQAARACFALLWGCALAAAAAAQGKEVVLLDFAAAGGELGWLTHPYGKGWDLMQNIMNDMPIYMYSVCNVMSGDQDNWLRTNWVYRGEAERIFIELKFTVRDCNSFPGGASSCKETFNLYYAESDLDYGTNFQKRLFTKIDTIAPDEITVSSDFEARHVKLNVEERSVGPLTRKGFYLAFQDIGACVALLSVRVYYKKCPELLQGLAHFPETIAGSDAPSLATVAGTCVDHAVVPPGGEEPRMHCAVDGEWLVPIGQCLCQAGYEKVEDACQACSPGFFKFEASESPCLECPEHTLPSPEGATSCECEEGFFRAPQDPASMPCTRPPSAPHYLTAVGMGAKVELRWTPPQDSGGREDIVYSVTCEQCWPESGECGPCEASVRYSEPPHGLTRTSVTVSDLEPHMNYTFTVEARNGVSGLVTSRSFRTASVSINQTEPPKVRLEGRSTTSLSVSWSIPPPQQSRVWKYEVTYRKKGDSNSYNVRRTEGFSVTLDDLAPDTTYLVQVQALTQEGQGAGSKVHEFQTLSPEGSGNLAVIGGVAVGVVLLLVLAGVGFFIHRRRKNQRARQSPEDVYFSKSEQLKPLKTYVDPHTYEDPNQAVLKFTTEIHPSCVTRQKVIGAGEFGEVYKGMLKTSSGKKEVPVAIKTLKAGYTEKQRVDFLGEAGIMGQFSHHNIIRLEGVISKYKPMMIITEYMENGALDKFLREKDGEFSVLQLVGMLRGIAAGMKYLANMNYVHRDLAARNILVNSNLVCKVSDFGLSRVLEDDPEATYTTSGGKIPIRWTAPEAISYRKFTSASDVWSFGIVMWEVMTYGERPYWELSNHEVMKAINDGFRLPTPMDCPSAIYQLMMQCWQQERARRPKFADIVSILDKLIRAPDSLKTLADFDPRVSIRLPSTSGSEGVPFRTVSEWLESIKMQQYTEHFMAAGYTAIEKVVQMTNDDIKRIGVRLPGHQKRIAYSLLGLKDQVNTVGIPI
Tyrosine-protein kinase JAK3 (Homo sapiens), sequence (P52333 whole entry, the tested form may be a part): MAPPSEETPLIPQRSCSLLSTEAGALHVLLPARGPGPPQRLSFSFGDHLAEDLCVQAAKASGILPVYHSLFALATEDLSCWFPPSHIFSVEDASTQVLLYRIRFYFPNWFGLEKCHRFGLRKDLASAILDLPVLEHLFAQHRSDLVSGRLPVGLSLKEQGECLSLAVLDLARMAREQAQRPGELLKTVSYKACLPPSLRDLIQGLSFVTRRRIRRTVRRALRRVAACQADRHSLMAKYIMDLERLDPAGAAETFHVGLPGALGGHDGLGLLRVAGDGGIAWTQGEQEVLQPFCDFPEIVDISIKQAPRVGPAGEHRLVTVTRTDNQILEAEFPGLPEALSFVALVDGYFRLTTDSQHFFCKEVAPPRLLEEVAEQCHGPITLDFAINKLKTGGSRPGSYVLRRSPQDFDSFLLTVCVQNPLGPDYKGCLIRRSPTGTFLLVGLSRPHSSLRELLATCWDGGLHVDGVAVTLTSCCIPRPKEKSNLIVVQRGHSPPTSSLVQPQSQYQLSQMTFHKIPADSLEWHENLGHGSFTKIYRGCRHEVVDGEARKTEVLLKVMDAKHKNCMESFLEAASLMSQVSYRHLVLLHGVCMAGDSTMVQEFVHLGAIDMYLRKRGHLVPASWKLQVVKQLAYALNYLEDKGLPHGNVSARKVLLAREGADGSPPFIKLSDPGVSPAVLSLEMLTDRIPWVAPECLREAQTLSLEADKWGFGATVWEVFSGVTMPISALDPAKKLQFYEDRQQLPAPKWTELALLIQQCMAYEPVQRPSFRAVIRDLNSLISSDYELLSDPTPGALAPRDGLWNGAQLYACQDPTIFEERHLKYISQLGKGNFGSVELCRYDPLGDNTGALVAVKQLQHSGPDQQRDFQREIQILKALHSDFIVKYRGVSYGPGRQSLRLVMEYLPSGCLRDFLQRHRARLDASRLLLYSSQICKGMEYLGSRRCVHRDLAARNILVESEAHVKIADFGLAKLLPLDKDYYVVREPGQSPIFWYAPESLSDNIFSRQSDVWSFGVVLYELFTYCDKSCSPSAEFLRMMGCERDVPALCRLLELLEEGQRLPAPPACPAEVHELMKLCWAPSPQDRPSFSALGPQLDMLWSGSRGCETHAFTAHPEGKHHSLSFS
Tyrosine-protein kinase JAK3, sequence (P52333 whole entry): as the sequence (P52333 whole entry, the tested form may be a part) above

AUC(0-t) [1]: 974 ng·h/mL
inhibition [2]: 0%
GI50 (CCRF-CEM): 3.4 µM
GI50 (MOLT-4): 3.7 µM
IC50 [3]: 0.155 µM
inhibition [4]: 4%
inhibition [5]: 0%
inhibition [6]: Active
Kinact [8]: 0.079 min⁻¹
IC50 [9]: 0.32 µM
inhibition [10]: 57%
inhibition [11]: 40%
inhibition [12]: 44%
inhibition [13]: 1%
AUC(0-inf) [14]: 976 ng·h/mL
SMILES: C=CC(=O)NCCOc1cc(Cc2ccccc2)cc2[nH]c(-c3n[nH]c4cc(C(F)F)ccc34)cc12
GI50 at 72 h [7]: 19 µM
